An excerpt weighted towards active compounds, which were near 2.1% of everything screened.
Runt-CBFb FRET: inhibitors of human RUNX1 Runt domain binding to CBFb; AID 1496; inhibition, % at 20 µM; actives 0.46% (n = 220,000); Cerulean-Runt/Venus-CBFb FRET ratio 530/480, 1 h; Q01196+Q13951;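 active means inhibition over about 50% at 20 µM in the single-dose screen, limit read from the data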;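 further: 0% = DMSO wells and 100% = excess unlabeled CBFb competitor control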
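Assay system: Cerulean-Runt domain / Medium: Tris 50 mM pH 7.5, KCl, K2SO4, 0.01% BSA / Timing: protein complex preformed 1 h, compound exposure 1 h, room temperature, dark / Measured by: FRET, excitation 422 nm, emission at 530 and 480 nm / Evaluation: loss of energy transfer signal / Control set: 5 µM unlabeled CBFb as full-inhibition high control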
pCIP destab: p/CIP protein destabilization; Q05BA5; AID 1984; F442A p/CIP-EGFP cells, EGFP fluorescence, 16 h; actives 0.01% (n = 290,000); decrease of EGFP signal, % at 10 µM;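 active means EGFP signal decrease of at least 30% at 10 µM or well 3 SD below plate mean, unless failing retest; inactive means the rest, including hits failing retest or dose response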
DSG3 Ab inh: blocks pemphigus antibody binding to human desmoglein-3; P32926; DSG3-coupled beads, scFv-anti-DSG3-GFP binding, flow cytometry; stronger effect = lower value; binding (percent of control), % at 10 µM; actives 0.48% (n = 310,000); AID 588358;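 active means binding more than 3 SD below its plate's average and above zero; inconclusive means below that plate limit but binding exactly zero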;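 further: hits lower antibody fragment binding to DSG3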
Runt-SMMHC FRET: Runt domain-CBFb-SMMHC interaction inhibition; Q01196+Q13951; Cerulean-Runt/Venus-CBFb-SMMHC FRET ratio 530/480, 1 h; inhibition, % at 20 µM; actives 0.74% (n = 220,000); AID 1434;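 active means mean inhibition across duplicate retests at 20 µM reaching about 50%, limit read from the data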;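 further: 0% = DMSO wells and 100% = wells with excess untagged CBFb-SMMHC; inhibitors lower the FRET ratio by blocking Runt binding to CBFb-SMMHC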
RanGTP-Impb inh: inhibitors of RanGTP-importin-beta interaction, primary screen, biochemical, FRET, CFP-Ran, YFP-importin-beta, homogeneous; cell-free CFP-Ran/YFP-importin-beta FRET ratio; inhibition, % (no concentration beside the values); actives 1.1% (n = 300,000);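 active means more than half of the replicate wells show a fall in the fluorescence ratio signal beyond about 16%, limit read from the data, passing the limit was not always enough; inconclusive means exactly half of the replicate wells pass the set limit; inactive means fewer than half of replicates pass the limit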;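 further: 0% = DMSO wells and 100% = Ran loaded with GDP instead of GTP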
Hck-Nef inh: inhibitors of human Hck kinase activated by Nef. inhibition, % at 20 µM. P08631. actives 0.68% (n = 220,000). Recombinant Hck-YEEI plus Nef, Z-Lyte FRET kinase assay;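 active means Hck-Nef kinase inhibition above about 50%, limit read from the data; inactive means inhibition below that limit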;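 further: 0% = DMSO with Hck plus Nef and 100% = Hck alone without Nef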
An asterisk follows results filed as active; u = inconclusive; x = no result given.

SMILES	Runt-CBFb FRET	pCIP destab	DSG3 Ab inh	Runt-SMMHC FRET	RanGTP-Impb inh	Hck-Nef inh
COc1ccc(NC(=O)c2ccc3c(c2)S(=O)(=O)c2ccccc2C3=O)cc1	x	x	83*	x	2	x
COCCN(CCOC)Cc1c(O)ccc2c3c(c(=O)oc12)CCC3	44	-12	x	93*	-2	72*
C#CCOc1ccc(C2C3=C(CC(C)(C)CC3=O)N(CC(=O)O)C3=C2C(=O)CC(C)(C)C3)cc1	x	-11	108	x	162*	x
CC[C@H](C)/C=C(C)/C=C/C(=O)Cc1cc(O)c(C)c(O)c1C=O	1	-8	100	-94	-7	11
COc1ccc(NC(=O)C(=O)NCC2CCCN2S(=O)(=O)c2cc(C)ccc2C)cc1 (configuration not stated)	x	x	102	x	4	x
O=C(O)Cc1ccc(O)c(F)c1	0	1	68*	6	3	2
CCc1ccc(S(=O)(=O)/N=C2\C=C(NS(=O)(=O)c3ccccc3)C(=O)c3ccccc32)cc1	x	-10	49*	x	6	x
CC(C)(C)c1csc(NC(=O)c2cccs2)n1	-2	3	112	0	u	3
CC(=O)Nc1ccc(-c2cc(-c3ccc(NC(C)=O)cc3)nc(-c3ccccc3)n2)cc1	0	5	91	-11	3	3
CC(=O)Nc1ccc(NC(=O)C(C)Sc2n[nH]c(-c3ccc(C)cc3)n2)cc1 (configuration not stated)	x	x	99	x	1	x
CC1CCC(NC(=O)COC(=O)CCC(=O)c2ccc(Cl)s2)CC1 (configuration not stated)	x	x	88	x	1	x
COC(=O)c1c(N2C(=O)Nc3ccccc3N2O)sc(C)c1C	1	1	83	-2	-2	18
CC(=Nc1ccc(Br)cc1)c1sc2ccccc2c1O	9	-8	91	81	49*	8
CC(=O)Nc1ccc(C2=NN(c3ccccc3)C(c3cccs3)C2)cc1 (configuration not stated)	23	-9	108	55*	1	24
COc1ccc(CN2C=C3C(=O)C(C)(OC(=O)CCc4ccccc4)C(=O)C=C3C=C2c2ccc(C#N)cc2)cc1 (configuration not stated)	6	4	107	1	0	30
O=c1oc2c3c4c(cc2c2c1CCC2)OCCN4CCC3	83*	-7	99	53*	x	97*
NC(=S)NN=C1c2ccccc2-c2ccccc21	x	-10	90	x	1	x
CC(=O)c1ccc(N/N=C(/C(N)=O)C2=NC(C)(C)Cc3ccccc32)cc1	-4	7	118	2	9	72*
C=CCN1C(=O)[C@]2(c3ccccc31)C1CCCC=C1C(C#N)=C(N)C2(C#N)C#N (some centres not stated)	-7	-8	108	-37	-1	1
CC1(C)CC(=O)C2=C(C1)OC1=C(C(=O)CC(C)(C)C1)C2c1ccc(O)c([N+](=O)[O-])c1	-3	11	106	-1	0	-12
CC(=O)c1cc(NC(=O)c2ccc([N+](=O)[O-])cc2)c(=O)oc1C	21	-17	98	16	-1	8
O=C(COc1ccc2c(c1)OCO2)Nc1cccc(F)c1	x	-4	114	x	-1	x
CCOC(=O)Nc1c2ccccc2nc2ccccc12	65*	-6	91	82*	131*	39
Cc1ccc(S(=O)(=O)c2cc3cc(Br)ccc3oc2=O)cc1	-8	-14	111	-49	3	3
CCCCCNc1nc(N2CCCC2)c2c(c1C#N)CCN(C)C2	11	-18	118	27	u	4
O=C1CCCN=C(Nc2ccc(F)c(Cl)c2)S1	-2	-7	100	-6	6	8
CN1CCc2c(sc(NC(=O)C3CCCN3S(=O)(=O)c3ccc(Cl)s3)c2C(N)=O)C1 (configuration not stated)	x	x	85	x	164*	x
COc1ccccc1C(=O)NC(=S)Nc1ccccc1N1CCCC1	x	-4	x	x	4	x
